Laboratory results as given in PubChem BioAssay.
Inconclusive results are not listed.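 The calls were made as follows, unless noted: active = viability increase at or above a cutoff of the median across tested compounds plus 3 SD (cut at about 8.5% in these data, passing the limit was not always enough); inconclusive = some gains above the cutoff, reason not given; inactive = the rest.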

Legend:
[1] = S. cerevisiae growth inhibition in permissive medium (OD615), pilot counter-assay for S. cerevisiae lifespan shortening project, permissive growth control (AID 705;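 active = growth inhibition above 25% in both replicates, a cutoff set 3 SD above the mean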); details: OD615, 24 h, at 10 µM, hits give high values
Procedure, shortened: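 System: engineered DeaD yeast; Medium: permissive raffinose/galactose medium; Compound dosing: 10 µM single dose, 0.25% DMSO; Incubation: 4 h cell pre-growth, 24 h exposure at 30 °C; Technique: OD at 615 nm; Evaluation: growth inhibition from lowered OD615 after 24 h.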

[2] = S. cerevisiae growth inhibition in restrictive medium, OD615, pilot screen, restrictive growth control, yeast lifespan reduction project (AID 706;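 active = growth inhibition above a set limit, 3 SD over mean compound inhibition, in both replicates, cut at about 43% in these data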;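 also: modified DeaD lifespan yeast strain shifted to restrictive glucose medium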); details: OD615, 48 h, at 10 µM, hits give high values
Procedure, shortened: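 Material: modified S. cerevisiae; buffer or medium: CSMM-D glucose medium; doses: one concentration, 10 µM final, 0.25% DMSO; incubation: 48 h compound exposure at 30 °C; detection: optical density at 615 nm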

[3] = doxorubicin toxicity protection in MRP-1 cells – H69AR cells, CellTiter-Glo, duplicate, MRP-1 activator project, pilot screen (AID 807); details: H69AR viability with doxorubicin, CellTiter-Glo luminescence; at 10 µM; hits give high values;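 also: compound pretreatment 18-22 h then 72 h combined with doxorubicin; 0% = doxorubicin alone and 100% = vehicle without doxorubicin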
[4] = viability of HCT116 without oncogenic beta-catenin – human colon tumor cells, pilot screen (AID 823;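 active = cell viability at or below a set limit in both duplicate runs, the limit being the all-compound median minus 4 SD, cut at about 23% in these data, passing the limit was not always enough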;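 also: 0% = wells killed by 20 µM Hyamine and 100% = untreated DMSO cell wells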); details: HCT116 beta-catenin knockout viability, CellTiter-Glo, 60 h; at 10 µM; hits give low values
[5] = viability of PTEN-null HCT116 cells – cell-based, HCT116 clonal line, CellTiter-Glo, pilot screen (AID 824;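 active = viability at or below 27.92% in each of two runs, the all-compound median minus 4 SD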;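 also: 0% = 20 µM Hyamine control and 100% = vehicle cell control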); details: HCT116 PTEN-deleted viability, 60 h, at 10 µM, hits give low values
[6] = RAM pathway blockade in budding yeast – dse1pr::URA3 reporter, 5-FOA selection, pilot screen (AID 869;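 active = inhibition over a set limit, the all-compound mean plus 3 SD, in both replicate runs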;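 also: 0% = DMSO wells with no growth and 100% = 10 µM 1-NA-PP1 with full growth; RAM network block rescues cells from 5-FOA so hits raise OD615 growth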); details: S. cerevisiae dse1pr::URA3 5-FOA growth, OD615, 2 d; at 10 µM; hits give high values; strain carries analog-sensitive mutant Cbk1 kinase
[7] = RAM signaling pathway blockade in yeast – S. cerevisiae, Pdr1DBD-CYC8 efflux-inhibited sensitized strain, primary screen (AID 1298;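 active = RAM network inhibition above 8.4% in each of two replicates, 3 SD over the compound average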;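 also: 0% = DMSO untreated cells without growth and 100% = 10 µM 1-NA-PP1 full growth; higher means more yeast growth rescued from 5-FOA killing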); details: S. cerevisiae cbk1-as DSE1-URA3 strain, 5-FOA growth OD615, 2 d; at 50 µM; hits give high values

Cc1cc(C(=O)N2CCN(c3ccccn3)CC2)no1
inactive: growth inhibition [1] -1.03% | growth inhibition [2] 0.795% | viability increase [3] 0.33% | viability [4] 109% | viability [5] 102% | inhibition [6] 1.05% | RAM network inhibition [7] 2.86%

O=C(NCc1ccccn1)c1ccc2ccccc2n1
inactive: growth inhibition [1] 4.58% | growth inhibition [2] -7.25% | viability increase [3] -1.47% | viability [4] 111% | viability [5] 102% | inhibition [6] 1.32% | RAM network inhibition [7] 5.32%

Cc1nn(Cc2ccc(Cl)c(Cl)c2)c(C)c1NC(=O)c1cc(C2CC2)on1
inactive: growth inhibition [1] -10.7% | growth inhibition [2] 1.77% | viability increase [3] 1.41% | viability [4] 79% | viability [5] 84.7% | inhibition [6] 0.125% | RAM network inhibition [7] 2.79%

CNc1nc(-c2ccc(Cl)cc2)cs1
inactive: growth inhibition [1] -5.83% | growth inhibition [2] -22.5% | viability increase [3] 0.42% | viability [4] 92.1% | viability [5] 87.8% | inhibition [6] 0.94% | RAM network inhibition [7] 0.43%

O=C(NC1CCS(=O)(=O)C1)c1ccccc1C(=O)c1ccccc1 (configuration not stated)
inactive: growth inhibition [1] -15.2% | growth inhibition [2] -9.07% | viability increase [3] -0.35% | viability [4] 102% | viability [5] 99.1% | inhibition [6] 2.46% | RAM network inhibition [7] 9.61%

O=C(C1Cc2ccccc2O1)N1CCCCC1 (configuration not stated)
inactive: growth inhibition [1] -0.465% | growth inhibition [2] 2.46% | viability increase [3] -1.5% | viability [4] 103% | viability [5] 101% | inhibition [6] 0.17% | RAM network inhibition [7] 4.37%

C=CCSC1=N/C(=C\c2ccc3c(c2)OCO3)C(=O)S1
inactive: growth inhibition [1] -6.71% | growth inhibition [2] -9.09% | viability increase [3] -5.28% | viability [4] 103% | viability [5] 96.7% | inhibition [6] 4.59% | RAM network inhibition [7] 7.07%

COc1cc(OC)c(NC(=O)c2ccc(Br)o2)cc1Cl
inactive: growth inhibition [1] -8.78% | growth inhibition [2] 7.46% | viability increase [3] -7.05% | viability [4] 69.8% | viability [5] 70.6% | inhibition [6] 1.47% | RAM network inhibition [7] 10.5%

O=C(c1cc(F)c(F)cc1Cl)N1CCCCC1
inactive: growth inhibition [1] -2.35% | growth inhibition [2] 1.34% | viability increase [3] -1.35% | viability [4] 92.1% | viability [5] 90.6% | inhibition [6] 2.08% | RAM network inhibition [7] 2.31%

O=C(O)C1C2C=CC(C2)C1C(=O)NCCc1cccc(Cl)c1 (configuration not stated)
inactive: growth inhibition [1] -2.6% | growth inhibition [2] 3.11% | viability increase [3] -1.41% | viability [4] 104% | viability [5] 94.7% | inhibition [6] 0.045% | RAM network inhibition [7] 2.92%

COc1ccc(OC)c(NC(=O)C2CCCN(S(=O)(=O)c3cccc4cccnc34)C2)c1 (configuration not stated)
inactive: growth inhibition [1] -12.7% | growth inhibition [2] -10.7% | viability increase [3] -3.24% | viability [4] 87.3% | viability [5] 80.1% | inhibition [6] 1.78% | RAM network inhibition [7] 6.71%

O=C(CCS(=O)(=O)c1cccs1)NC1CCCCCC1
inactive: growth inhibition [1] -2.95% | growth inhibition [2] -4.64% | viability increase [3] -0.19% | viability [4] 94.6% | viability [5] 92.7% | inhibition [6] 1.29% | RAM network inhibition [7] 5.23%

Cc1ccccc1CN1CCNC(=O)C1CC(=O)O (configuration not stated)
inactive: growth inhibition [1] -13.2% | growth inhibition [2] -14.1% | viability increase [3] -3.29% | viability [4] 105% | viability [5] 96.2% | inhibition [6] 2.04% | RAM network inhibition [7] -0.64%

NS(=O)(=O)c1ccc(CCNC(=O)NC2(C(F)(F)F)Oc3ccccc3O2)cc1
inactive: growth inhibition [1] -2.1% | growth inhibition [2] -6.81% | viability increase [3] -6.42% | viability [4] 63.4% | viability [5] 80.3% | inhibition [6] 0.12% | RAM network inhibition [7] 3.68%

O=C(Nc1ccccc1O)c1ccccc1O
inactive: growth inhibition [1] -9.29% | growth inhibition [2] 2.25% | viability increase [3] -3.07% | viability [4] 75.1% | viability [5] 63.3% | inhibition [6] -0.42% | RAM network inhibition [7] -1.84%

Cc1ccc(S(=O)(=O)N2CCN(C(=O)CN3CCCC3)C2)cc1
inactive: growth inhibition [1] -15.1% | growth inhibition [2] -11.2% | viability increase [3] -0.87% | viability [4] 92.4% | viability [5] 100% | inhibition [6] 1.62% | RAM network inhibition [7] 8.99%

Cc1ccc(S(=O)(=O)CNC(=O)c2ccccc2)cc1
inactive: growth inhibition [1] -4.27% | growth inhibition [2] 3.26% | viability increase [3] 1.64% | viability [4] 97.8% | viability [5] 96.8% | inhibition [6] 1.57% | RAM network inhibition [7] 0.51%

CCSc1nnc(NC(=O)CSc2nc3c(c(=O)n2CCOC)SC(C)C3)s1 (configuration not stated)
inactive: growth inhibition [1] -5.35% | growth inhibition [2] -1.1% | viability increase [3] -2.95% | viability [4] 94.1% | viability [5] 94.4% | inhibition [6] 2.09% | RAM network inhibition [7] 7.38%

COc1cccc(-c2nc(CS(=O)CC(=O)O)c(C)o2)c1 (configuration not stated)
inactive: growth inhibition [1] -1.73% | growth inhibition [2] 2.52% | viability increase [3] -0.27% | viability [4] 99.9% | viability [5] 99.5% | inhibition [6] 1.31% | RAM network inhibition [7] 4.89%

CCn1c2ccccc2c2nnc(SCc3cc(=O)n4ccsc4n3)nc21
inactive: growth inhibition [1] -8.94% | growth inhibition [2] 8.05% | viability increase [3] -2.35% | viability [4] 93.5% | viability [5] 86.3% | inhibition [6] 1.52% | RAM network inhibition [7] 8.94%

COc1ccc(-n2nc3c(c2NC(=O)c2ccc(Br)cc2)CS(=O)C3)cc1 (configuration not stated)
inactive: growth inhibition [1] -4.15% | growth inhibition [2] 4.82% | viability increase [3] -2.41% | viability [4] 85.3% | viability [5] 91.5% | inhibition [6] 0.805% | RAM network inhibition [7] 2.87%

COc1cccc(-c2nnc(NC(=O)C3CCCCC3)o2)c1
inactive: growth inhibition [1] -14% | growth inhibition [2] -2.06% | viability increase [3] -3.8% | viability [4] 83.5% | viability [5] 85.7% | inhibition [6] 1.85% | RAM network inhibition [7] 1.88%

COc1ccc(C2CC(c3ccc(F)cc3)Nc3nc(N)nn32)cc1OC (configuration not stated)
inactive: growth inhibition [1] -0.9% | growth inhibition [2] 4.9% | viability increase [3] -0.13% | viability [4] 102% | viability [5] 92.4% | inhibition [6] 1.21% | RAM network inhibition [7] 7.75%

CCSc1nnc(NC(=O)C(C)C)s1
inactive: growth inhibition [1] 3.02% | growth inhibition [2] -5.11% | viability increase [3] 1.51% | viability [4] 100% | viability [5] 109% | inhibition [6] 0.765% | RAM network inhibition [7] 0.89%

CC(C)(C)N1C(=O)c2ccc(C(=O)Nc3nccs3)cc2C1=O
inactive: growth inhibition [1] -7.12% | growth inhibition [2] -7.02% | viability increase [3] -0.27% | viability [4] 106% | viability [5] 103% | inhibition [6] 0.64% | RAM network inhibition [7] 0.63%

Cn1c(Cn2c(=O)sc3ccccc32)nnc1SCC(=O)NCC1CCCO1 (configuration not stated)
inactive: growth inhibition [1] -6.81% | growth inhibition [2] -7.68% | viability increase [3] -1.15% | viability [4] 99.3% | viability [5] 90% | inhibition [6] 0.85% | RAM network inhibition [7] 2.22%

COC(=O)C1CCN(C(c2cccs2)c2sc3nc(C)nn3c2O)CC1 (configuration not stated)
inactive: growth inhibition [1] -3.2% | growth inhibition [2] 1.52% | viability increase [3] -1.54% | viability [4] 102% | viability [5] 96.4% | inhibition [6] 1.68% | RAM network inhibition [7] 1.07%

CC1CN(C(=O)c2cc3ccccc3oc2=O)CC(C)O1 (configuration not stated)
inactive: growth inhibition [1] 5.08% | growth inhibition [2] -3.64% | viability increase [3] 0.49% | viability [4] 98.4% | viability [5] 103% | inhibition [6] 0.555% | RAM network inhibition [7] 2.33%

COc1ccccc1CCNC(=O)c1cnn2c(C(F)F)cc(C)nc12
inactive: growth inhibition [1] -0.75% | growth inhibition [2] 11.3% | viability increase [3] -0.37% | viability [4] 103% | viability [5] 97.7% | inhibition [6] -0.1% | RAM network inhibition [7] 4.32%

NC(=O)c1ccsc1NC(=O)C1CC1
inactive: growth inhibition [1] -0.315% | growth inhibition [2] 0.175% | viability increase [3] -2.38% | viability [4] 103% | viability [5] 100% | inhibition [6] 1.22% | RAM network inhibition [7] 0.32%

Cc1c(C(=O)NCC(C)C)sc2nc(-c3ccc(F)cc3)cn12
inactive: growth inhibition [1] -13.9% | growth inhibition [2] -12% | viability increase [3] 1.99% | viability [4] 111% | viability [5] 103% | inhibition [6] 2.99% | RAM network inhibition [7] 10.7%

C=CCNc1oc(Cc2cccc3ccccc23)nc1C#N
inactive: growth inhibition [1] -19.8% | growth inhibition [2] -9.46% | viability increase [3] -3.89% | viability [4] 107% | viability [5] 88% | inhibition [6] 1.04% | RAM network inhibition [7] 2.18%

COC(=O)c1ccsc1NC(=O)C1COc2ccccc2O1 (configuration not stated)
inactive: growth inhibition [1] 6.25% | growth inhibition [2] 8.76% | viability increase [3] -1.07% | viability [4] 92.4% | viability [5] 85.5% | inhibition [6] 0.425% | RAM network inhibition [7] 8.05%

CCN(CCNC(=O)C1CCN(c2nnc(-n3cccc3)s2)CC1)c1ccccc1
inactive: growth inhibition [1] -4.1% | growth inhibition [2] -6.63% | viability increase [3] -3.79% | viability [4] 90.6% | viability [5] 92.7% | inhibition [6] 0.38% | RAM network inhibition [7] 8.71%

O=C1CC(c2nc3ccccc3[nH]2)CN1c1ccccc1F (configuration not stated)
inactive: growth inhibition [1] 3.64% | growth inhibition [2] -1.12% | viability increase [3] -0.52% | viability [4] 98.3% | viability [5] 92.5% | inhibition [6] 0.355% | RAM network inhibition [7] 1.89%

O=C(O)CCn1c(=O)[nH]c2ccccc2c1=O
inactive: growth inhibition [1] -6.32% | growth inhibition [2] -15.1% | viability increase [3] 0.62% | viability [4] 109% | viability [5] 105% | inhibition [6] 1.34% | RAM network inhibition [7] 0.63%
